# Measurements published in PMC6448791 (Journal of natural products, 2017).
# “And” between values parts separate entries of the source, which are not always exact repeats. Identical values can stand only once. Like-named read-outs stand apart in the source and are kept apart here.
# Tests used:
# [1] = system: rabbit erythrocytes; test: Hemolytic assay; type: cell-based; conditions: for HD50 (concentration inducing 50% of erythrocyte hemolysis): 37 °C, 60 min, PBS pH 7.4; for fold lower hemolytic toxicity than 1: HD50 relative to compound 1, rabbit erythrocytes
# [2] = system: SMMC-771 (hepatocellular carcinoma); test: MTT cytotoxicity assay, SMMC-7721; type: cell-based, human
# Procedure, shortened: (§1)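 Cells kept in RPMI-1640 with 10% FBS, penicillin and streptomycin at 37 °C under 5% CO2. Seeded at 5 × 10^4 cells/mL and pre-incubated 24 h. Exposed to test compound at preset concentrations for 48 h. MTT (0.5 mg/mL) added for 4 h, formazan dissolved in DMSO, A490 read. Inhibition % = (ODc − ODt)/ODc × 100. Cisplatin as positive control.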
# [3] = system: BGC-823 (gastric carcinoma); test: MTT cytotoxicity assay, BGC-823; type: cell-based, human
# Procedure, shortened: as §1
# [4] = system: PARP, pro-caspase-3, pro-caspase-9, pro-caspase-8; test: Western blot of apoptosis-related proteins; type: cell-based
# Procedure, shortened: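 A549 cells treated with test compound for 24 h beside untreated control. Lysed in 100 mM Tris-Cl pH 6.8, 4% SDS, 20% glycerol, 200 mM β-mercaptoethanol, 1 mM PMSF plus aprotinin, then spun 12000g for 15 min at 4 °C. Protein measured by BCA, run on 10–15% SDS-PAGE and moved to PVDF. Primary antibodies overnight at 4 °C, HRP secondary, ECL detection; lamin A probed.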
# [5] = system: all five tested human cancer cell lines; test: SRB cytotoxicity, all five tested human cancer cell lines; type: cell-based; conditions: read-out: IC50 against all five tested human cancer cell lines
# Procedure, shortened: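 ATCC-sourced lines grown in RPMI-1640 with 10% FBS at 37 °C, 5% CO2. Seeded at 3–5 × 10^3 cells/well in medium already containing graded test compound, then 72 h exposure. Fixed with cold 50% TCA for 30 min, stained with 0.04% SRB for 30 min, bound dye taken up in 10 mM Tris base, A515 read.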
# [6] = system: A549 human lung cancer cell line; test: SRB cytotoxicity assay, A549; type: cell-based
# [7] = system: erythrocytes; conditions: cited from earlier work
# [8] = Homo sapiens, SMMC-7721, read-out: IC50 SMMC-771
# [9] = Homo sapiens, BGC-823, read-out: IC50 BGC-823
# [10] = 24 h treatment, compared to controls
# [11] = as the concentration of 14 increased
Molecule,HD50 (concentration inducing 50% of erythrocyte hemolysis) ([1]; rabbit erythrocytes),"IC50 [2, 8]","IC50 [3, 9]",also measured
"C[C@@H]1O[C@@H](O[C@H]2[C@H](O[C@H]3CC[C@@]4(C)[C@@H](CC[C@]5(C)[C@@H]4C(=O)C=C4[C@@H]6CC(C)(C)CC[C@]6(C(=O)O)CC[C@]45C)[C@]3(C)CO)OC[C@H](O[C@@H]3O[C@H](CO)[C@@H](O)[C@H](O)[C@H]3O)[C@@H]2O)[C@H](O)[C@H](O)[C@H]1O [compound 4, 3β,23-Dihydroxy-11-oxo-olean-12-en-28-oic acid-3-O-α-L-rhamnopyranosyl-(1→2)-[β-D-gluco-pyranosyl-(1→4)]-α-L-arabinopyranoside]",239 µM and 239 ± 22.2 µM,> 10 µM,> 10 µM,
"C[C@@H]1O[C@@H](O[C@H]2[C@H](O[C@H]3CC[C@@]4(C)[C@@H](CC[C@]5(C)[C@@H]4C(=O)C=C4[C@@H]6CC(C)(C)CC[C@]6(C(=O)NCC(=O)O)CC[C@]45C)[C@]3(C)CO)OC[C@H](O[C@@H]3O[C@H](CO)[C@@H](O)[C@H](O)[C@H]3O)[C@@H]2O)[C@H](O)[C@H](O)[C@H]1O [compound 7, 3β,23-Dihydroxy-11-oxo-olean-12-en-28-(glycine)oic acid-3-O-α-L-rhamnopyranosyl-(1→2)-[β-D-glucopyranosyl-(1→4)]-α-L-arabinopyranoside]",290−308 μM and 290 ± 27.0 μM,> 10 µM,> 10 µM,
"C[C@@H]1O[C@@H](O[C@H]2[C@H](O[C@H]3CC[C@@]4(C)[C@@H](CC[C@]5(C)[C@@H]4CC(=O)[C@@H]4[C@@H]6CC(C)(C)CC[C@]6(C(=O)O)CC[C@]45C)[C@]3(C)CO)OC[C@H](O[C@@H]3O[C@H](CO)[C@@H](O)[C@H](O)[C@H]3O)[C@@H]2O)[C@H](O)[C@H](O)[C@H]1O [compound 9, 3β,23-Dihydroxy-12-oxo-olean-28-oic acid-3-O-a-L-rhamnopyranosyl-(1→2)-[β-D-glucopyranosyl-(1→4)]-a-L-arabinopyranoside]",73.1 µM and 73.1 ± 9.0 µM,> 10 µM,> 10 µM,fold lower hemolytic toxicity than 1 [1]: at least 10 fold
"C[C@@H]1O[C@@H](O[C@H]2[C@H](O[C@H]3CC[C@@]4(C)[C@@H](CC[C@]5(C)[C@@H]4CC(=O)[C@]46OC(=O)[C@@]7(CCC(C)(C)C[C@H]74)CC[C@@]56C)[C@]3(C)CO)OC[C@H](O[C@@H]3O[C@H](CO)[C@@H](O)[C@H](O)[C@H]3O)[C@@H]2O)[C@H](O)[C@H](O)[C@H]1O [compound 10, 3β,23-Dihydroxy-12-oxo-olean-28-oic acid-28,13β-lactone-3-O-α-L-rhamnopyranosyl-(1→2)-[β-D-glucopyranosyl-(1→4)]-α-L-arabinopyranoside]",290 μM and 290−308 μM and 290 ± 25.5 μM,> 10 µM,> 10 µM,fold lower hemolytic toxicity than 1 [1]: ~50 fold
"C[C@@H]1O[C@@H](O[C@H]2[C@H](O[C@H]3CC[C@@]4(C)[C@@H](CC[C@]5(C)[C@@H]4C[C@H](O)[C@]46OC(=O)[C@@]7(CCC(C)(C)C[C@H]74)CC[C@]65C)[C@]3(C)CO)OC[C@H](O[C@@H]3O[C@H](CO)[C@@H](O)[C@H](O)[C@H]3O)[C@@H]2O)[C@H](O)[C@H](O)[C@H]1O [compound 11, 33β,12α,23-Trihydroxyolean-28-oic acid 28,13β-lactone-3-O-α-3L3-rhamnopyranosyl-(1→32)-[β-3D3-glucopyranosyl-(1→34)]-α-3L3-arabinopyranoside]",308 μM and 290−308 μM and 308 ± 24.2 μM,> 10 µM,> 10 µM,fold lower hemolytic toxicity than 1 [1]: ~50 fold
"CC(=O)OC[C@@]1(C)[C@@H]2CC[C@]3(C)[C@H](CC=C4[C@@H]5CC(C)(C)CC[C@]5(C(=O)O)CC[C@]43C)[C@@]2(C)CC[C@@H]1OC(C)=O [compound 12, 3β,23-Diacetoxyolean-12-en-28-oic acid]",>500 µM,,,
"CCOC(=O)CNC(=O)[C@]12CCC(C)(C)C[C@H]1C1=CC[C@@H]3[C@@]4(C)CC[C@H](OC(C)=O)[C@@](C)(COC(C)=O)[C@@H]4CC[C@@]3(C)[C@]1(C)CC2 [compound 13, 3β,23-Diacetoxyolean-12-en-N-[glycineethyl ester]-28-formamide]",>500 µM,,,
"CCOC(=O)CCCNC(=O)[C@]12CCC(C)(C)C[C@H]1C1=CC[C@@H]3[C@@]4(C)CC[C@H](OC(C)=O)[C@@](C)(COC(C)=O)[C@@H]4CC[C@@]3(C)[C@]1(C)CC2 [compound 14, 3β,23-Diacetoxyolean-12-en-N-[4-aminobutanoic acid ethyl ester]-28-formamide]",>500 µM,,,"expression of pro-caspase-3 [4, 10]: decreased; expression of pro-caspase-8 [4, 10]: decreased; expression of pro-caspase-9 [4, 10]: decreased; expression of PARP [4, 11]: decreased; expression of cleaved PARP [4, 11]: increased; IC50 [5]: 2.8 to 8.6 µM"
"CCOC(=O)CCCCCNC(=O)[C@]12CCC(C)(C)C[C@H]1C1=CC[C@@H]3[C@@]4(C)CC[C@H](OC(C)=O)[C@@](C)(COC(C)=O)[C@@H]4CC[C@@]3(C)[C@]1(C)CC2 [compound 15, 3β,23-Diacetoxyolean-12-en-N-[6-aminocaproic acid ethyl ester]-28-formamide]",>500 µM,,,
"CC1(C)CC[C@]2(C(=O)NCC(=O)O)CC[C@]3(C)C(=CC[C@@H]4[C@@]5(C)CC[C@H](O)[C@@](C)(CO)[C@@H]5CC[C@]43C)[C@@H]2C1 [compound 16, 3β,23-Dihydroxyolean-12-en-28-(glycine)oic acid amide]",>500 µM,,,
"CC1(C)CC[C@]2(C(=O)NCCCC(=O)O)CC[C@]3(C)C(=CC[C@@H]4[C@@]5(C)CC[C@H](O)[C@@](C)(CO)[C@@H]5CC[C@]43C)[C@@H]2C1 [compound 17, 3β,23-Dihydroxyolean-12-en-28-(4-aminobutanoic acid)oic acid amide]",>500 µM,,,
"CC1(C)CC[C@]2(C(=O)NCCCCCC(=O)O)CC[C@]3(C)C(=CC[C@@H]4[C@@]5(C)CC[C@H](O)[C@@](C)(CO)[C@@H]5CC[C@]43C)[C@@H]2C1 [compound 18, 3β,23-Dihydroxyolean-12-en-28-(6-aminocaproic acid)oic acid amide]",>500 µM,,,
"CC1(C)CC[C@]2(C(=O)O)CC[C@]3(C)C(=CC[C@@H]4[C@@]5(C)CC[C@H](O)[C@@](C)(CO)[C@@H]5CC[C@]43C)[C@@H]2C1 [hederagenin, reference compound]",>200 µM,,,cytotoxicity toward A549 cancer cells (in words) [6]: inactive; hemolytic toxicity (in words) ([1]; rabbit erythrocytes): low hemolytic toxicity
hederagenin 3-O-α-L-rhamnopyr-anosyl-(1→2)-[β-D-glucopyranosyl-(1→4)]-α-L-arabinopyrano-side [compound 1],6.3 µM and 6.3 ± 0.58 µM,,,"IC50 ([2]; read-out: IC50 SMMC-771, MTT assay): 4.4 µM; IC50 ([3]; read-out: IC50 BGC-823, MTT assay): 7.2 µM; HD50 (hemolytic toxicity) [7]: 6.3 µM"
